Experimental data from different studies.
Lines come from different studies, so protocols differ.
ABCB1: ATP-dependent translocase ABCB1 (ABCB1, Homo sapiens, UniProt P08183)

SMILES	target or system	assay	system	conditions	endpoint	value
CC1=NN(c2ccc(C)c(C)c2)C(=O)/C1=N\Nc1cccc(-c2cccc(C(=O)O)c2)c1O	LN-229	cell growth or viability		72 h	IC50	20 to 30 µM
O=C1CC(N(CCc2ccccc2)C(=S)Nc2ccccc2)C(=O)N1c1ccc(Br)cc1 (centres unmarked)	Jurkat	cell growth or viability, ATP luminescence		18 h	CC50	< 20 µM
O=C(CCCCCCC(=O)Nc1ccc(CC[18F])cc1)NO	LNCaP		male nude, tumour	intravenous, 2 h, tumour-bearing	tracer uptake	1.5 %ID/g
O=C(O)CSc1nnc(Br)n1-c1ccc(C2CC2)c2ccccc12	Multidrug and toxin extrusion protein 2 (SLC47A2, Homo sapiens, UniProt Q86VL8)	transporter uptake, inhibitor	HEK293	1 µM, 2 min	inhibition	-21%
CC[C@@H]1CN(C(=O)NCC(F)(F)F)C[C@@H]1c1cnc2cnc3[nH]ccc3n12			beagle dog, plasma	oral, 1 mg/kg, single dose	MRT(0-t)	9.27 h
Cc1cc(-c2ccc(C(F)(F)F)cn2)[nH]c1C(=O)N[C@H](CN)c1nc(CO)cs1	Cf2Th-CCR5	cell growth or viability, MTS		48 h	CC50	> 47 µM
CC(C)CCC[C@@H](C)[C@H]1CC[C@H]2[C@@H]3CC=C4C[C@@H](OC(=O)CCC(=O)NCCCC[C@H](NC(=O)[C@H]5CCCN5C(=O)[C@H](CCC(=O)O)NC(=O)[C@H](C)NC(=O)[C@@H](NC(=O)C[C@H](O)[C@H](CC(C)C)NC(=O)[C@H](CC(N)=O)NC(=O)[C@@H](NC(=O)[C@H](CCC(=O)O)NC(=O)CNC(=O)[C@@H](CCCCN)NC(=O)CNC(=O)[C@H](CC(C)C)NC(=O)[C@@H]5CCCN5C(=O)[C@@H](CCCCN)NC(=O)[C@H](Cc5ccccc5)NC(=O)[C@H](Cc5ccc(O)cc5)NC(=O)[C@@H]5CCCN5C(=O)[C@@H](N)Cc5ccc(O)cc5)C(C)C)C(C)C)C(N)=O)CC[C@]4(C)[C@H]3CC[C@]12C			aqueous buffer	pH 6.5	thermodynamic solubility	> 500 µg/mL
COc1ccc(S(=O)(=O)ON=C2C=C(C)C(=O)C(C)=C2)cc1	LNCaP	cell growth or viability			CC50	3.54 µM
CCn1cnc2c(=O)[nH]c(N)nc21.NCCNCCN.[Pt+2]	Jurkat	cell growth or viability, WST-1			IC50	> 100 µM
Cc1cc(-c2ccc(C(F)(F)F)cn2)[nH]c1C(=O)N[C@@H](CN)c1ncc(CO)s1	Cf2Th-CCR5	cell growth or viability, MTS		48 h	CC50	> 47 µM
C[C@]12CCCN1CC1=NNC(=O)c3cc(F)cc4[nH]c2c1c34	ABCB1		MDCK-MDR1	1 µM	Papp B→A	36.4 ×10⁻⁶ cm/s
CC[C@H](C)[C@H](NC(=O)[C@H](Cc1ccccc1)NC(=O)[C@H](Cc1ccc(O)cc1)NC(=O)[C@@H]1CCCN1C(=O)[C@@H](N)Cc1ccc(O)cc1)C(=O)N1CCC[C@H]1C(=O)N[C@@H](CC(C)C)C(=O)N[C@H](CCCCN)C(=O)NCC(=O)NCC(=O)N[C@@H](CCC(=O)O)C(=O)N[C@H](C(=O)N[C@@H](CC(N)=O)C(=O)N[C@@H](CC(C)C)[C@@H](O)CC(=O)N[C@H](C(=O)N[C@@H](C)C(=O)N[C@@H](CCC(=O)O)C(=O)N1CCC[C@@H]1C(=O)N[C@@H](CCCCNC(=O)CCC(=O)O[C@H]1CC[C@@]2(C)C(=CC[C@H]3[C@@H]4CC[C@H]([C@H](C)CCCC(C)C)[C@@]4(C)CC[C@@H]32)C1)C(N)=O)C(C)C)C(C)C			aqueous buffer	pH 6.5	thermodynamic solubility	< 1 µg/mL
COCCc1ccc(OCC(O)CNC(C)C)cc1 (centres unmarked)	ABCB1		MDCK-MDR1	5 µM	Papp B→A	31.5 ×10⁻⁶ cm/s
CC1(C)CCC2(CC1)N[C@@H](C(=O)N[C@@H]1CC[C@@H](C(N)=O)OC1)[C@H](c1ccnc(Cl)c1F)[C@]21C(=O)Nc2cc(Cl)ccc21	ABCB1		Caco-2	10 µM, 2 h	efflux ratio	9.3
